# RGS4 block: inhibitors of human RGS4 | P49798 | HEK293 M3R/RGS4 inducible, Fluo-4 calcium flux; hits give high values; triggered by carbachol at its EC20 | B-score at 10 µM | 310,000 compounds, 0.45% hits | AID 463165;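 active means B-score, a plate-corrected calcium signal, over three deviations above library mean, with baseline fluorescence within five deviations of library mean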;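 further: RGS4 expression induced by doxycycline in cells with stable M3 receptor; B-score is computed from the integrated fluorescence ratio over baseline after carbachol; higher B-score means a larger calcium signal and so more RGS4 inhibition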
# Target sequence (P49798 whole entry, looked up): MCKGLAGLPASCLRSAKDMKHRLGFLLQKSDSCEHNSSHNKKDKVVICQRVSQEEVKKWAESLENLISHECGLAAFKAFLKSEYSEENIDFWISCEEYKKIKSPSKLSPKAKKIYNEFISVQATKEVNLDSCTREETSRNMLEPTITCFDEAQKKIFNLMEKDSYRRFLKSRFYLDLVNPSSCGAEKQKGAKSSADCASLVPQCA
# RGS4 act: RGS4 potentiation or activation | HEK293 M3R/inducible RGS4, carbachol calcium flux Fluo4; hits give low values | B-score at 10 µM | 310,000 compounds, 0.92% hits | AID 463111;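 active means B-score of the integrated calcium signal more than 4 SD below the library mean, with starting fluorescence not abnormally high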;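 further: negative B-score means reduced calcium response which marks RGS4 activation or potentiation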
#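 Also added: carbachol at ECmax as muscarinic agonist stimulus; Assay system: HEK293 cells with stable M3R and inducible RGS4; Timing: overnight RGS4 induction, 30 min dye load 37 °C, 20 min compound RT; Measured by: Fluo4-AM (2 µM) calcium-flux fluorescence, kinetic read.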
# MrgX1 agonist: human MrgX1 receptor agonism, primary screen | Q96LB2 | MrgX1-HEK293 cells, Fluo-4 calcium fluorescence, agonist mode; hits give high values | B-score at 10 µM | 310,000 compounds, 0.44% hits;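 active means calcium response B-score plate-corrected fluorescence ratio at least 3 library SD, with starting fluorescence B-score inside 5 SD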
# Target sequence (Q96LB2 whole entry, looked up): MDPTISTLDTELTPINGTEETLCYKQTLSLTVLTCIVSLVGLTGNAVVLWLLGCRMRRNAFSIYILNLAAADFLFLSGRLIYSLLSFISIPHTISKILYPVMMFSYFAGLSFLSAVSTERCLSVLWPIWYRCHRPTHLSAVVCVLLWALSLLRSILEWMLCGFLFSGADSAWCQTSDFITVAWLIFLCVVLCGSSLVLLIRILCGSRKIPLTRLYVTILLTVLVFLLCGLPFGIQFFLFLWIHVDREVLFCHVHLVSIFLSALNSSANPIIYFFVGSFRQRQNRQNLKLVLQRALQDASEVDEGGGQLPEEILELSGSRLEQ
#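 System – MrgX1-expressing HEK293 cells · Incubation – cells plated overnight, dye loaded 0.5 h 37 °C, 0.5 h room temperature · Technique – kinetic Fluo-4 NW fluorescence of intracellular calcium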
# MrgX1 allo act: allosterically activates human MrgX1 receptor signaling; B-score at 10 µM; 310,000 compounds, 0.63% hits; Q96LB2; AID 588675; MrgX1-HEK293, Fluo-4 calcium flux, FDSS; hits give high values;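 active means plate-corrected calcium response at least 3 library SD above typical, normal starting fluorescence, not activating the receptor alone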;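 further: compound read alongside a low EC10 to EC30 dose of BAM8-22 agonist; peak minus trough fluorescence over baseline measured at the second addition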
# MrgX1 antag: antagonists of human MrgX1 receptor; MRGX1-HEK293 calcium flux, Fluo-4, BAM8-22 antagonism; hits give low values; Q96LB2; 310,000 compounds, 1.3% hits; B-score at 10 µM;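 active means calcium-response B-score plate-corrected more than 3 library SD below zero, starting fluorescence within 5 deviations, no agonist response on first addition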;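 further: peak minus trough fluorescence over baseline after final BAM8-22 challenge near maximal dose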
# * hit, by the source's call; i = inactive; nt = no result shown. Hits are enriched below; roughly 3.5% of the tested compounds scored in any of these assays.
SMILES,RGS4 block,RGS4 act,MrgX1 agonist,MrgX1 allo act,MrgX1 antag
Cc1cc(C(=O)NCCCN2CCCC2=O)cs1,i,i,i,i,i
CCC(=O)Nc1nonc1-c1nc2ccccc2n1Cc1ccccc1,i,i,i,i,i
CCOC(=O)N1CCN(S(=O)(=O)c2ccc(C(=O)NNc3nc4c(C)cccc4s3)cc2)CC1,i,i,i,i,i
CCOC(=O)c1ccc(/C=C2/C=C(c3ccccc3)N(c3ccc(Cl)c(C(=O)O)c3)C2=O)cc1,i,i,40*,i,i
COc1cc(/C=C2/C(=N)N3C(=NC2=O)SN=C3S(C)(=O)=O)ccc1OS(=O)(=O)c1ccc(C)cc1,i,i,i,10*,i
COc1cccc(C(=O)C2CCCN(CC3=Cc4cc(OC)ccc4OC3)C2)c1 (configuration not stated),i,-7*,i,i,i
Cc1nc(N/N=C/c2ccc(O)cc2)c2cnn(-c3ccccc3)c2n1,i,i,i,i,-7.5*
COc1ccc(/C=C2\SC(=S)NC2=O)cc1OS(=O)(=O)c1ccc(NC(C)=O)cc1,i,i,nt,nt,nt
CCOC(=O)c1c(NC(=O)CSc2nnc(-c3ccncc3)n2Cc2ccco2)sc(C)c1C,i,i,i,i,i
CN(Cc1nccn1C)C(=O)CC1C(=O)NCCN1Cc1cccc(Oc2ccccc2)c1 (configuration not stated),i,i,i,i,-5.2*
CC(=O)Nc1cccc(NC(=O)CSc2ncc(-c3ccc(Cl)cc3)n2Cc2ccco2)c1,i,-8.6*,i,i,i
COc1cccc(C(=O)CC(=O)C(=O)Nc2cc(Cl)c(OC)cc2OC)c1,i,i,i,i,i
CCOc1ccc(NC2=C(OC)C(=O)c3ccccc3C2=O)cc1,i,i,i,7.3*,i
Cc1noc(C)c1C(=O)Nc1ccc2ccccc2c1,i,i,i,i,i
O=C(Nc1ccc(Br)c(C(F)(F)F)c1)c1ccc(C(F)(F)F)cc1,i,i,i,i,-7.2*
CCOC(=O)c1cnc2c(Cl)cccc2c1NCCN(C)C,i,i,i,i,i
c1ccc(Cc2ccc(OCCCNC3CCCC3)cc2)cc1,i,-12*,i,i,i
CC(C)(C)c1ccc(CN2N=Nc3ccccc3S2(=O)=O)cc1,i,i,i,i,i
C=CC[n+]1c(/C=C/c2ccc(OC(C)=O)c(OC)c2)ccc2ccccc21,i,i,i,i,i
Cc1ccc(C(=O)Nn2c(O)c(C=C3N=c4ccccc4=N3)sc2=S)cc1,i,i,i,i,i
Cc1[nH]c(C)c(S(=O)(=O)NCc2ccc(F)cc2)c1C(=O)N1CCCCC1,i,i,i,i,i
COc1cc(/C=C2/C(=N)N3OC(C)=CC3=NC2=O)ccc1OCCOc1ccc(C)cc1,i,i,i,i,-4.9*
CCC(=O)N1CCN(c2nc3ccc(Br)cc3s2)CC1,i,i,i,i,i
COc1ccccc1CC(=O)NNC(=O)c1ccco1,i,i,i,i,i
CCOn1c(=O)c(-c2ccc(OC)cc2)[n+]([O-])c2ccccc21,i,i,i,i,i
SMILES,RGS4 block,RGS4 act,MrgX1 agonist,MrgX1 allo act,MrgX1 antag
CCOc1ccc(NS(=O)(=O)c2ccc(C(=O)N(C)CC(=O)Nc3ccc(C)cc3)cc2)cc1,i,i,i,i,i
O=C1Nc2ccccc2/C1=C/c1cnc(-c2ccccc2)[nH]1,i,-7*,i,i,i
CC(OC(=O)COc1ccccc1Cc1ccccc1)C(=O)N(C)c1ccccc1 (configuration not stated),i,i,i,i,i
CCCCn1c(N)c(N(CC(C)C)C(=O)c2ccc(OCC3CCCO3)cc2)c(=O)[nH]c1=O (configuration not stated),i,i,i,i,-6.2*
Cc1cc(C)c2nc3sc(C(=O)N4CCOCC4)c(N)c3cc2c1,i,i,49*,i,i
Cc1ccc(C(C)C)c(OCCN(C)C)c1,i,-7.1*,i,i,i
CCOc1cccc2cc(-c3nnc(NCc4ccco4)s3)c(=O)oc12,i,i,i,i,-4.8*
O=C(CCc1c[nH]c2ccccc12)OCc1cccc([N+](=O)[O-])c1,i,i,i,i,i
O=C(CCC1CCCC1)Nc1nnc(-c2ccc3c(c2)OCO3)s1,i,i,i,i,i
CCn1nc(C(=O)Nc2ccccc2N2CCCC2)c2ccccc2c1=O,i,-8.7*,i,12*,i
O=C(/C=C/c1ccc(Br)cc1)c1ccco1,i,i,i,i,i
O=C(Nc1ccc(-c2nc3ccccc3o2)cc1)c1ccc(N2CCOCC2)c([N+](=O)[O-])c1,i,i,i,i,-6.5*
CCn1c(COc2ccc(OC)cc2)nc2ccccc21,i,i,i,i,i
COc1cccc(CNc2ccccn2)c1O,i,i,i,i,i
C=CCSc1n[nH]c2nc3c(c(=O)n12)C1(CCCC1)Cc1ccccc1-3,nt,nt,i,i,i
CSc1nc(N)nc(-c2cccs2)c1C#N,i,i,i,i,i
Brc1ccc(-c2c[n+]3c(n2-c2ccccc2)SCC3)cc1,i,i,i,i,i
COc1ccc(CCNC(=O)c2cccc(C(=O)NCCc3ccc(OC)cc3)n2)cc1,i,i,i,i,-4.8*
COC(=O)c1cc(Sc2cccc(Cl)c2Cl)ccn1,i,i,i,i,i
Cc1ccc(N2CCN(S(=O)(=O)c3ccc4c(c3)NC(=O)C(C)C(=O)N4)CC2C)cc1 (configuration not stated),i,i,i,i,-7.6*

# Screening results (PubChem BioAssay)
